Compounds with a hit are over-represented: about 2% of the library has one in this group of screens.
Insulin prom up = insulin promoter activators in MIN6 cells, imaging, high-content screening, mouse beta cells. MIN6 insulin promoter-GFP reporter; hits give high values. z-score at 5 µM. hit rate 0.3% among 190,000;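 active = z-score above 3 at 5 µM with at least 500 cells counted in the well; inconclusive = wells under 500 cells, flagged as cytotoxic or low count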
Furin inhibitor = human furin inhibitors, primary screen, biochemical, fluorescence intensity; P09958; purified furin, fluorogenic substrate cleavage; inhibition, % at 20 µM or 30 µM; hit rate 0.061% among 220,000; AID 463115, 2010; in the data active = inhibition above about 25%
Target sequence (P09958 108-714 limits assumed): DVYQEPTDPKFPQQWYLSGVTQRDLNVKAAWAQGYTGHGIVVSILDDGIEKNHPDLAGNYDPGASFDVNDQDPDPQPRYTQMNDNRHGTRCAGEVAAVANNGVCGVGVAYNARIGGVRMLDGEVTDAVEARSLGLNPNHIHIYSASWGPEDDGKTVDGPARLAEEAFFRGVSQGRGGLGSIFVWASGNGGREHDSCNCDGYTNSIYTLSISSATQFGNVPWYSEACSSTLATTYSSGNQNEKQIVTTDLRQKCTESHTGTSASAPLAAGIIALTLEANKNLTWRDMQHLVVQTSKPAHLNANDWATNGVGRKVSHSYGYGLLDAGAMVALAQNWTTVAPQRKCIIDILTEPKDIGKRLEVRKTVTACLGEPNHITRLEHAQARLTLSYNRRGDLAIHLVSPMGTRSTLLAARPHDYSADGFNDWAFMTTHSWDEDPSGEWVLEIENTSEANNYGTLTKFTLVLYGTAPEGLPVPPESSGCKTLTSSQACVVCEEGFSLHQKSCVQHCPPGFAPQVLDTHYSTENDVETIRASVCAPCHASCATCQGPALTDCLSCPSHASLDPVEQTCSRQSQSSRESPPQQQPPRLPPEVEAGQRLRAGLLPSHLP
Insulin prom inh = inhibitors of insulin promoter-driven GFP, primary screen, imaging, TRM-6 cells (human fetal islet line), eGFP reporter, cell count; AID 1273, 2008; hit rate 0.9% among 130,000; reporter expression induced with tamoxifen; inhibition, % at 2 µM;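 active = inhibition above the mean plus 3 SD, with well images judged a real hit on visual review, cut at about 60% in these data, passing the limit was not always enough; inconclusive = inhibition over the cutoff but images rejected on review; inactive = inhibition not above the cutoff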
Autophagy mod = autophagy modulators in MEF cells, primary screen, imaging, high-content, MEF GFP-LC3; MEF GFP-LC3 puncta imaging; test concentration mostly 10 µM; calls only at 10 µM (by protocol); hit rate 0.98% among 190,000;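 active = percentage of spot-positive cells more than 3 SD above its plate mean, without a fluorescence outlier flag or 80% toxicity; inconclusive = no clear call, values can overlap the other calls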;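 also: spot-positive cell cutoff set from DMSO-treated cells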
Dynein cargo inh = inhibitors of GR-EGFP nuclear translocation, primary screen, dynein cargo transport inhibitor project, imaging, high-content, 3617.4 mouse cells. test concentration mostly 20 µM; stimulated with dexamethasone, 1 µM; hits give low values. hit rate 0.47% among 220,000. z-score, hits read low;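 active = plate z-score of nuclear minus cytoplasmic receptor signal below a set negative limit, without overly bright fluorescence or cell loss, cut at about -3.5 in these data, passing the limit was not always enough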;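 also: z-score of nuclear minus cytoplasmic ring GR-EGFP intensity difference per well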
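medium = tetracycline-free induction medium containing charcoal-stripped FBS | probe or stimulus = dexamethasone, 1.0 µM final | timing = 48 h induction, then 1 h compound, then 30 min agonist, 37 °C | detection = automated 10x imaging of fixed Hoechst-stained cells | read-out basis = nuclear versus cytoplasmic GR-EGFP signal, averaged per well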
HSV replic up = enhancers of HSV replication in host cells, fold increase, host cell viability | maximum fold increase | hit rate 0.005% among 220,000 | AID 1956, 2009 | HSV replication augmentation in cells; in the data active = maximum fold increase above about 1.5; inconclusive = no clear call, values can overlap the other calls; tested in PC3 cells
* hit, by the source's call; i = inactive; ? = inconclusive; nt = no result given; + = active, no number.

SMILES | Insulin prom up | Furin inhibitor | Insulin prom inh | Autophagy mod | Dynein cargo inh | HSV replic up
Cc1nn(-c2ccc(Cl)nn2)c(=O)c2ccccc12 | -0.32 | -22.7 | nt | i | -0.641 | i
Cc1ccc(Oc2nnc(-c3cccs3)c3ccccc23)cc1 | 0.43 | -16.5 | 81.0* | i | -0.4 | i
CC1CN(Cc2nnc(-c3ccccc3)o2)CC(C)O1 (stereo not given) | -1.38 | -26.8 | nt | i | -0.905 | i
CCOc1ccnc(OCC)c1Br | 0.72 | -4.9 | 78.6* | i | 0.676 | i
Nc1ccccc1-c1nc2ccccc2[nH]1 | -0.67 | -16.1 | 93.8* | i | -0.495 | i
Cc1cccc(N2C(N)=C(C#N)C(C#N)(C#N)C2c2ccccc2)c1 (stereo not given) | 0.14 | -15.3 | nt | i | -1.26 | i
O=C(CN1CCCC1)Nc1ccc(-c2nc3cc(NC(=O)CN4CCCC4)ccc3o2)cc1 | -0.29 | -28.0 | 24.1 | + | 0.729 | i
CCOc1ccccc1NC(=O)Cc1ccccc1OC | -0.35 | -13.7 | 81.2* | i | 0.405 | i
CCN1CCN(CCCOc2ccc(-c3ccccc3)cc2)CC1 | -0.77 | 2.4 | -12.5 | + | 7.67 | i
O=C1c2ccccc2C(=O)N1Cc1cc(-c2ccc(Cl)cc2)no1 | nt | -22.4 | nt | i | nt | i
COc1ccccc1N1CCN(C(=O)CN2C(=O)c3ccccc3S2(=O)=O)CC1 | -0.05 | -13.0 | nt | nt | 0.0187 | i
O=C(/C=C/c1ccccc1Cl)Nc1ccc(Cl)cn1 | nt | -19.7 | nt | i | -0.0865 | i
N#C/C(=C\Nc1ccc2c(c1)OCCO2)c1nc2ccccc2[nH]1 | 1.93 | -12.7 | -117.2 | i | -0.441 | i
Clc1ccc(/C=N/NC2=Nc3cccc4cccc2c34)cc1 | 2.32 | -10.9 | nt | + | -1.13 | ?
COc1ccc2c(c1)c(CC(=O)OCC(=O)O)c(C)n2C(=O)c1ccc(Cl)cc1 | 0.13 | -8.8 | -8.1 | + | 2.46 | i
CCC1CCCCN1C(=O)COc1c(Br)cc(Br)c2cccnc12 (stereo not given) | -1.01 | -3.1 | nt | i | 2.31 | i
Cn1c(CC(=O)c2ccc(Br)cc2)[n+](C)c2ccccc21 | -0.12 | -25.7 | nt | + | -0.297 | i
COc1ccc(S(=O)(=O)Nc2cc3c(C(C)=O)c(C)oc3c3ccccc23)cc1 | nt | -7.7 | -154.2 | + | 0.489 | i
CCOC(=O)CNC(=O)CSc1nc2cccnc2n1C | -0.74 | -10.8 | -30.3 | + | 0.922 | i
COc1cccc(-n2nnnc2SCC(=O)NC2CCCC2)c1 | 0.09 | -15.0 | 75.0* | i | 0.828 | i
C=CCNC(=O)c1ccc2c(c1)S(=O)(=O)c1ccccc1C2=O | nt | nt | nt | nt | nt | i
Cc1cc(C)n2nc(N)c(N=Nc3cccc(Cl)c3)c2n1 | -0.65 | -15.4 | 61.5* | i | -0.724 | i
Brc1ccc(-c2ccc(/C=N/Nc3nncc(-c4ccccc4)n3)o2)cc1 | -0.33 | -7.6 | -18.9 | + | 0.114 | i
CCCc1cnc(NCCNCC(O)COc2ccc(Cl)c(Cl)c2)nc1 (stereo not given) | -0.44 | -13.3 | nt | nt | 1.76 | i
COc1cccc(Cn2c(-c3nonc3N)nc3ccccc32)c1 | 0.15 | -7.7 | -76.3 | i | -0.493 | i
SMILES | Insulin prom up | Furin inhibitor | Insulin prom inh | Autophagy mod | Dynein cargo inh | HSV replic up
OCCC1CN(Cc2ccc3nsnc3c2)CCN1CCc1ccccc1 (stereo not given) | -0.46 | -18.8 | nt | i | -0.245 | i
Cc1ccc(Nc2nc(Oc3ccc(=O)[nH]n3)nc(N(C)C)n2)cc1 | -0.26 | -15.3 | ? | + | -0.862 | i
CNC(=O)NC(=O)COC(=O)/C=C/c1cccc(Br)c1 | 1.01 | -22.6 | 33.3 | i | 1.79 | i
O=C(/C=C/c1ccco1)NC(=S)Nc1ccccc1N1CCCC1 | 3.08* | 3.9 | 5.0 | i | 0.455 | i
Oc1c(/C=N/Nc2cccc3cccnc23)ccc2ccccc12 | -0.13 | -25.2 | 73.3* | i | -0.734 | i
Clc1ccc(-c2csc(N3CCOCC3)n2)cc1 | -0.08 | -13.2 | 72.7* | i | -0.221 | i
O=C(COc1ccc(/C=N/NC(=O)C(=O)N2CCCCC2)cc1)Nc1ccccc1Cl | nt | -16.8 | 18.8 | i | -0.573 | i
